Assays:
[1] = target: T1, Myelin-associated glycoprotein (Mus musculus, UniProt P20917); experiment: Binding affinity to mouse MAGd1-3Fc expressed in CHO-Lec 3.2.8.1 cells by SPR analysis
T1 sequence (P20917 whole entry): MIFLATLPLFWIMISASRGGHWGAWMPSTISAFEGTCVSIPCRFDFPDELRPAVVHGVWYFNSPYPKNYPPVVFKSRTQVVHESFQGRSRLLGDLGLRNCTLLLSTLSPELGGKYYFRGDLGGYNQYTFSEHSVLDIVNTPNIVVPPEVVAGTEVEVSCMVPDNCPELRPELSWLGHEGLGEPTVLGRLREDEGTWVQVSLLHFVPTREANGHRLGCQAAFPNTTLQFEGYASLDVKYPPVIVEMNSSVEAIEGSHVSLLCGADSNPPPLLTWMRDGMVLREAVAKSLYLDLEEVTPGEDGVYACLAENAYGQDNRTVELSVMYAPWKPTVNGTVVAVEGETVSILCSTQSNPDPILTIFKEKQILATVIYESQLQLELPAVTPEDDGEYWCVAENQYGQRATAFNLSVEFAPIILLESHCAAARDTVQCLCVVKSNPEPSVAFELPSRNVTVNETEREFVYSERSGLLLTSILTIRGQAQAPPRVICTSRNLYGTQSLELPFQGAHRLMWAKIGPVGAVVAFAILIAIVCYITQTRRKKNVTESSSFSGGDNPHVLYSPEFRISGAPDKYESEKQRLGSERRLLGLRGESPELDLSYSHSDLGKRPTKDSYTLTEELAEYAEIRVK
How it was run: (§1)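 Murine MAGd1-3-Fc (purified from CHO-Lec 3.2.8.1 supernatant) captured at 30-40 μg/mL to about 2000 RU on protein A, which was amine-coupled to a CM5 chip. Runs at 25 °C, 20 μL/min, with 1 min injection and 1 min dissociation. Ten-fold dilution series in duplicate, double blank referenced. Negative sensorgrams mirrored; equilibrium KD.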

[2] = target: T1, Myelin-associated glycoprotein; experiment: Binding affinity to mouse MAGd1-3Fc expressed in CHO-Lec 3.2.8.1 cells by biocore; type: cell-based; how it was run: as §1
[3] = target: T2, Myelin-associated glycoprotein (Mus musculus) (UniProt P20917); experiment: Inhibition of mouse MAGd1-3Fc expressed in CHO-Lec 3.2.8.1 cells by hepten inhibition assay relative to sodium-(2R,4S,5R,6R)-5-acetamido-2-(benzyloxy)-6-((1S,2R)-3-(4-chlorobenzamido)-1,2-dihydroxypropyl)-4-hydroxytetrahydro-2H-pyran-2-carboxylate; type: cell-based
T2 sequence (whole entry): T1 sequence (P20917 whole entry)
How it was run: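 Fetuin-coated microtiter plates. Murine MAGd1-3-Fc (from CHO-Lec 3.2.8.1, dialyzed into 10 mM phosphate pH 7.4) bound in the presence of 7-8 inhibitor concentrations, in triplicate. Bound protein detected with alkaline phosphatase-labeled anti-Fc, read as initial rate of fluorescein release from fluorescein diphosphate. IC50 from binding curves converted to rIC50. At least three independent titrations.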

[4] = Octanol-water distribution coefficient, log D at pH 7.4 by shake-flask technique; type: physicochemical
[5] = Stability in buffer solution at 37 degC after 19 hrs; type: physicochemical; conditions: read-out: Stability
[6] = Stability in artificial cerebrospinal fluid at 37 degC […]; type: physicochemical; conditions: read-out: Stability
[7] = target: T1, Myelin-associated glycoprotein; experiment: Binding affinity to mouse MAGd1-3Fc expressed in CHO-Lec 3.2.8.1 cells under HBS-EP condition by CM4 chip SPR analysis
How it was run: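 Protein A was amine-coupled to a CM4 chip (lower carboxylate density) and murine MAGd1-3-Fc captured on it. Run in HBS-EP at 25 °C, 20 μL/min, with 1 min association and 1 min dissociation. Ten-fold dilution series in duplicate, double blank referenced. Negative sensorgrams mirrored to give equilibrium KD.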

[8] = target: T1, Myelin-associated glycoprotein; experiment: Binding affinity to mouse MAGd1-3Fc expressed in CHO-Lec 3.2.8.1 cells under carboxymethyl-dextran sodium salt condition by CM5 chip SPR analysis
How it was run: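 Dextran (1 mg/mL) added to the running buffer to test nonspecific binding to the matrix. Murine MAGd1-3-Fc captured via protein A on a CM5 chip. Runs at 25 °C, 20 μL/min, 1 min injection and 1 min dissociation. Equilibrium KD from mirrored sensorgrams.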

[9] = target: T1, Myelin-associated glycoprotein; experiment: Binding affinity to mouse MAGd1-3Fc expressed in CHO-Lec 3.2.8.1 cells under HEPES condition by CM5 chip SPR analysis
How it was run: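 Murine MAGd1-3-Fc captured on protein A on a CM5 chip. Running buffer carried 50 mM instead of 10 mM HEPES to raise buffer capacity. SPR at 25 °C, 20 μL/min, 1 min injection and 1 min dissociation, double blank referenced. KD taken at equilibrium from mirrored sensorgrams.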

[10] = target: T1, Myelin-associated glycoprotein; experiment: Binding affinity to mouse MAGd1-3Fc expressed in CHO-Lec 3.2.8.1 cells under HBS-EP condition by CM5 chip SPR analysis; how it was run: as §1
[11] = target: T1, Myelin-associated glycoprotein; experiment: Binding affinity to mouse MAGd1-3Fc expressed in CHO-Lec 3.2.8.1 cells under NaCl condition by CM5 chip SPR analysis
How it was run: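 SPR on a CM5 chip with protein A-captured murine MAGd1-3-Fc. Salt was raised to 150-500 mM NaCl to exclude ionic repulsion. Runs at 25 °C, 20 μL/min, 1 min contact and 1 min dissociation, double blank referenced. Equilibrium KD from mirrored sensorgrams.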

[12] = target: T2, Myelin-associated glycoprotein (Mus musculus); experiment: Relative binding affinity to mouse MAGd1-3Fc expressed in CHO-Lec 3.2.8.1 cells by NMR analysis relative to compound 4

| SMILES | Kd [1] | Ratio [3] | logD [4] | further results |
| --- | --- | --- | --- | --- |
| CO[C@]1(C(=O)O)C[C@H](O)[C@@H](NC(C)=O)[C@H]([C@@H](O)[C@H](O)CNC(=O)c2ccccc2)O1 | 137 µM | 18 |  | Kd [2]: 137 µM |
| O=C(O)N[C@H]1[C@H]([C@H](O)[C@H](O)CNC(=O)c2ccc(Cl)cc2)O[C@@](O[C@H]2[C@@H](O)[C@@H](CO)O[C@@H](O[C@@H]3CCO[C@H](COCc4ccc(-c5ccccc5)cc4)[C@@H]3O)[C@@H]2O)(C(=O)O)C[C@@H]1O | 2.83 µM | 0.52 |  |  |
| COCC(=O)N[C@H]1[C@H]([C@@H](O)[C@H](O)CNC(=O)c2ccc(Cl)cc2)O[C@@](OCc2cccc(F)c2F)(C(=O)O)C[C@@H]1O | 2.3 µM | 0.14 | 0.06 |  |
| O=C(CF)N[C@H]1[C@H]([C@@H](O)[C@H](O)CNC(=O)c2ccc(Cl)cc2)O[C@@](OCc2cccc(F)c2F)(C(=O)O)C[C@@H]1O | 0.5 µM | 0.02 | -0.26 | remaining at 19 h [5]: 95%; remaining [6]: 95% |
| O=C(CCl)N[C@H]1[C@H]([C@@H](O)[C@H](O)CNC(=O)c2ccc(Cl)cc2)O[C@@](OCc2cccc(F)c2F)(C(=O)O)C[C@@H]1O | 2.1 µM | 0.07 | 0.35 |  |
| CC(=O)N[C@H]1[C@H]([C@@H](O)[C@H](O)CNC(=O)c2ccccc2)O[C@@](OCc2ccccc2)(C(=O)O)C[C@@H]1O | 26 µM | 1.5 |  | Kd [7]: 20 µM; Kd [8]: 17.8 µM; Kd [9]: 17.6 µM; Kd [10]: 21.8 µM; Kd [11]: 14.9 µM |
| CC(=O)N[C@H]1[C@H]([C@@H](O)[C@H](O)CNC(=O)c2ccc(Cl)cc2)O[C@@](OCc2ccc(F)cc2)(C(=O)O)C[C@@H]1O | 13 µM | 1.2 | -0.11 |  |
| CC(=O)N[C@H]1[C@H]([C@@H](O)[C@H](O)CNC(=O)c2ccc(Cl)c(Cl)c2)O[C@@](OCc2ccccc2)(C(=O)O)C[C@@H]1O | 19.2 µM | 1.61 |  |  |
| CC(=O)N[C@H]1[C@H]([C@@H](O)[C@H](O)CNC(=O)c2ccc(Cl)cc2)O[C@@](OCc2c(F)c(F)c(F)c(F)c2F)(C(=O)O)C[C@@H]1O | 6.1 µM | 0.26 | -0.11 |  |

More lines, main results first:

| Kd [1] | Ratio [3] | logD [4] | SMILES | further results |
| --- | --- | --- | --- | --- |
| 15 µM | 1.3 | 0.36 | CC(=O)N[C@H]1[C@H]([C@@H](O)[C@H](O)CNC(=O)c2ccc(Cl)cc2)O[C@@](OCc2ccc(Cl)cc2)(C(=O)O)C[C@@H]1O |  |
| 5.8 µM | 0.14 | 0.75 | O=C(NC[C@@H](O)[C@H](O)[C@@H]1O[C@@](OCc2cccc(F)c2F)(C(=O)O)C[C@H](O)[C@H]1NC(=O)C1CCC1)c1ccc(Cl)cc1 |  |
| 1.4 µM | 0.05 | 0.87 | O=C(NC[C@@H](O)[C@H](O)[C@@H]1O[C@@](OCc2cccc(F)c2F)(C(=O)O)C[C@H](O)[C@H]1NS(=O)(=O)c1ccccc1[N+](=O)[O-])c1ccc(Cl)cc1 |  |
| 11.6 µM | 0.74 | 0.58 | CC(=O)N[C@H]1[C@H]([C@@H](O)[C@H](O)CNC(=O)c2ccc(Cl)cc2)O[C@@](OCc2ccc3ccccc3c2)(C(=O)O)C[C@@H]1O |  |
| 17 µM | 1 |  | CC(=O)N[C@H]1[C@H]([C@@H](O)[C@H](O)CNC(=O)c2ccc(Cl)cc2)O[C@@](OCc2ccccc2)(C(=O)O)C[C@@H]1O |  |
| 4.3 µM | 0.5 | 0.53 | CC(=O)N[C@H]1[C@H]([C@@H](O)[C@H](O)CNC(=O)c2ccc(Cl)cc2)O[C@@](OCc2cccc(Cl)c2Cl)(C(=O)O)C[C@@H]1O |  |
| 17 µM | 0.6 | -0.17 | CS(=O)(=O)N[C@H]1[C@H]([C@@H](O)[C@H](O)CNC(=O)c2ccc(Cl)cc2)O[C@@](OCc2cccc(F)c2F)(C(=O)O)C[C@@H]1O |  |
| 4.1 µM | 0.1 | 0.31 | O=C(NC[C@@H](O)[C@H](O)[C@@H]1O[C@@](OCc2cccc(F)c2F)(C(=O)O)C[C@H](O)[C@H]1NC(=O)C1CC1)c1ccc(Cl)cc1 |  |
| 2.4 µM | 0.3 | -0.27 | CC(=O)N[C@H]1[C@H]([C@@H](O)[C@H](O)CNC(=O)c2ccc(Cl)cc2)O[C@@](OCc2cccc(F)c2F)(C(=O)O)C[C@@H]1O | remaining at 19 h [5]: 95%; Ratio [12]: 34.4; remaining [6]: 95% |
| 11.7 µM | 0.74 |  | CC(=O)N[C@H]1[C@H]([C@@H](O)[C@H](O)CNC(=O)c2ccccc2)O[C@@](OCc2c[nH]nn2)(C(=O)O)C[C@@H]1O |  |
| 33.9 µM | 2.65 |  | CC(=O)N[C@H]1[C@H]([C@@H](O)[C@H](O)CNC(=O)c2cccc(Cl)c2)O[C@@](OCc2ccccc2)(C(=O)O)C[C@@H]1O |  |
